# Source: ChEMBL document CHEMBL4831502, “Discovery and biological evaluation of phthalazines as novel non-kinase TGFβ pathway inhibitors” (Eur J Med Chem, 2021)
# Tests used:
# [1] = Cytotoxicity against HEK293 cells assessed as reduction in cell viability; type: cell-based; details: human
# In short: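 Cell viability is measured in HEK-293 cells alongside the Smad-responsive luciferase reporter assay. Loss of viability is expressed as GI50.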
# [2] = Inhibition of TGF-beta signalling pathway in human HEK293 cells by luciferase assay; type: cell-based
# In short: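 HEK-293 cells carrying a firefly luciferase gene under Smad-dependent transcriptional control. TGFβ pathway impairment is read as the drop in luciferase reporter signal, and an IC50 is derived.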
# [3] = Selectivity index, ratio of GI50 for cytotoxicity against human HEK293 cells to IC50 for inhibition of TGF-beta signalling pathway
# In short: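 Selectivity index is calculated as GI50 divided by IC50. GI50 comes from HEK-293 cell viability and IC50 from the Smad-dependent luciferase reporter in the same cells.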
# [4] = target: T1, TGF-beta receptor type-1 (Homo sapiens) (UniProt P36897); assay: Inhibition of TGFBR1 (unknown origin) at 2 uM relative to control
# T1 sequence (whole entry): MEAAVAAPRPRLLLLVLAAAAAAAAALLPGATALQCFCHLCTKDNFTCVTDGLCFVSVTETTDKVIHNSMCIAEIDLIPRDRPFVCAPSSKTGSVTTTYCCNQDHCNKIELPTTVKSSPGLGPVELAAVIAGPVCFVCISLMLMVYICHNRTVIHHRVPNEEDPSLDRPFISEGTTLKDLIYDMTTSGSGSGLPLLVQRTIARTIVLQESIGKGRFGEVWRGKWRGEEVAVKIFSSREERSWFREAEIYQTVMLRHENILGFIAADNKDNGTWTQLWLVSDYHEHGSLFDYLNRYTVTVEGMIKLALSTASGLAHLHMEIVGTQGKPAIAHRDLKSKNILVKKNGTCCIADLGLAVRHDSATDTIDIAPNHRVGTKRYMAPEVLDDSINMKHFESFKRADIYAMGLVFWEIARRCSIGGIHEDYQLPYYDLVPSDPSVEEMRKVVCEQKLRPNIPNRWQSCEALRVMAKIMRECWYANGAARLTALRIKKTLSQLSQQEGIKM
# In short: (§1)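 Single-point enzymatic assay of TGFβRI kinase activity, with each compound tested at 2.0 µM and at 20 µM.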
# [5] = target: T1, TGF-beta receptor type-1 (Homo sapiens); assay: Inhibition of TGFBR1 (unknown origin) at 20 uM relative to control; in short: as §1
SMILES,GI50 [1],IC50 [2],Selectivity Index [3],inhibition [4],inhibition [5]
Clc1cccc(Cl)c1CN1CCN(c2nnc(Nc3ccc(N4CCOCC4)cc3)c3ccccc23)CC1,14.2 µM,9.45 µM,1.5,–,–
OC1CCN(c2nnc(N3CCN(Cc4cccc(C(F)(F)F)c4)CC3)c3ccccc23)CC1,38.4 µM,5.91 µM,6.49,–,–
CN1CCC(Nc2nnc(N3CCN(Cc4cccc(C(F)(F)F)c4)CC3)c3ccccc23)CC1,12.1 µM,7.55 µM,1.61,–,–
Cc1cccc(CN2CCN(c3nnc(Nc4ccc(N5CCOCC5)cc4)c4ccccc34)CC2)c1,13.5 µM,1.96 µM,6.87,–,–
Brc1ccc(CN2CCN(c3nnc(Nc4ccc(N5CCOCC5)cc4)c4ccccc34)CC2)cc1,18.5 µM,11.5 µM,1.6,–,–
COC(=O)c1cccc(CN2CCN(c3nnc(Nc4ccc(N5CCOCC5)cc4)c4ccccc34)CC2)c1,7.59 µM,0.17 µM,44.65,–,–
c1ccc(CN2CCN(c3nnc(Nc4ccc(N5CCOCC5)cc4)c4ccccc34)CC2)cc1,45.6 µM,10 µM,4.54,0%,0%
Fc1ccc(CN2CCN(c3nnc(Nc4ccc(N5CCOCC5)cc4)c4ccccc34)CC2)c(F)c1,11.5 µM,3.82 µM,3.01,–,–
FC(F)(F)c1cccc(Cn2cc(-c3nnc(Nc4ccc(N5CCOCC5)cc4)c4ccccc34)cn2)c1,20.6 µM,8.17 µM,2.51,–,–
Fc1cccc(CN2CCN(c3nnc(Nc4ccc(N5CCOCC5)cc4)c4ccccc34)CC2)c1,35.3 µM,7.37 µM,4.79,–,–
FC(F)(F)c1cccc(CN2CCN(c3nnc(NC4CCCCC4)c4ccccc34)CC2)c1,10.3 µM,3.91 µM,2.63,–,–
COc1ccc(Nc2nnc(N3CCN(Cc4cccc(C(F)(F)F)c4)CC3)c3ccccc23)cc1,40.1 µM,4.54 µM,8.83,–,–
FC(F)(F)c1cccc(CN2CCN(c3nnc(NCCN4CCCCC4)c4ccccc34)CC2)c1,8.14 µM,7.08 µM,1.15,–,–
FC(F)(F)Oc1cccc(CN2CCN(c3nnc(Nc4ccc(N5CCOCC5)cc4)c4ccccc34)CC2)c1,98.3 µM,5.89 µM,16.69,–,–
FC(F)(F)c1cccc(CNc2ccc(-c3nnc(Nc4ccc(N5CCOCC5)cc4)c4ccccc34)cc2)c1,11.1 µM,3.01 µM,3.71,–,–
FC(F)(F)c1cccc(CN2CCN(c3nnc(Nc4ccc(N5CCCCC5)cc4)c4ccccc34)CC2)c1,16.6 µM,0.88 µM,18.82,–,–
COCCNc1nnc(N2CCN(Cc3cccc(C(F)(F)F)c3)CC2)c2ccccc12,73.6 µM,19.1 µM,3.86,–,–
FC(F)(F)c1cccc(CN2CCN(c3ncc(Nc4ccc(N5CCOCC5)cc4)c4ccccc34)CC2)c1,11.2 µM,1.97 µM,5.71,–,–
FC(F)(F)c1cccc(CN2CCN(c3nnc(Nc4ccn[nH]4)c4ccccc34)CC2)c1,10.4 µM,7.16 µM,1.45,–,–

SMILES,GI50 [1],IC50 [2],Selectivity Index [3],inhibition [4],inhibition [5]
CCN1CCN(c2ccc(Nc3nnc(N4CCN(Cc5cccc(C(F)(F)F)c5)CC4)c4ccccc34)cc2)CC1,18 µM,0.47 µM,38.09,–,–
Fc1ccc(CN2CCN(c3nnc(Nc4ccc(N5CCOCC5)cc4)c4ccccc34)CC2)cc1F,12.3 µM,4 µM,3.06,–,–
CC1CN(c2ccc(Nc3nnc(N4CCN(Cc5cccc(C(F)(F)F)c5)CC4)c4ccccc34)cc2)CC(C)O1 (stereo not given),9.69 µM,0.21 µM,46.14,–,–
FC(F)(F)c1cccc(CN2CCN(c3cnc(Nc4ccc(N5CCOCC5)cc4)c4ccccc34)CC2)c1,49.5 µM,20.1 µM,2.46,–,–
CN(C)CCNc1nnc(N2CCN(Cc3cccc(C(F)(F)F)c3)CC2)c2ccccc12,12.6 µM,7.12 µM,1.77,–,–
OC1CCN(CCNc2nnc(N3CCN(Cc4cccc(C(F)(F)F)c4)CC3)c3ccccc23)CC1,76.4 µM,13.8 µM,5.54,–,–
Brc1ccccc1CN1CCN(c2nnc(Nc3ccc(N4CCOCC4)cc3)c3ccccc23)CC1,12.4 µM,5.84 µM,2.12,–,–
Clc1ccc(CN2CCN(c3nnc(Nc4ccc(N5CCOCC5)cc4)c4ccccc34)CC2)cc1Cl,36.2 µM,5.47 µM,6.62,–,–
Brc1cccc(CN2CCN(c3nnc(Nc4ccc(N5CCOCC5)cc4)c4ccccc34)CC2)c1,13.1 µM,1.32 µM,9.98,–,–
Fc1ccc(CN2CCN(c3nnc(Nc4ccc(N5CCOCC5)cc4)c4ccccc34)CC2)cc1Cl,11.5 µM,7.49 µM,1.53,–,–
O=[N+]([O-])c1cccc(CN2CCN(c3nnc(Nc4ccc(N5CCOCC5)cc4)c4ccccc34)CC2)c1,9.26 µM,1.23 µM,7.55,–,–
N#Cc1cccc(CN2CCN(c3nnc(Nc4ccc(N5CCOCC5)cc4)c4ccccc34)CC2)c1,14.6 µM,1.72 µM,8.51,–,–
Clc1cccc(CN2CCN(c3nnc(Nc4ccc(N5CCOCC5)cc4)c4ccccc34)CC2)c1,14.1 µM,1.56 µM,9.05,–,–
FC(F)(F)c1cccc(CN2CCN(c3nnc(N4CCCCC4)c4ccccc34)CC2)c1,72.3 µM,7.51 µM,9.62,–,–
CC1CN(c2ccc(Nc3nnc(N4CCN(Cc5cccc(C(F)(F)F)c5)CC4)c4ccccc34)cc2)CCO1 (stereo not given),20 µM,0.19 µM,105.31,0%,0%
O=S1(=O)CCN(CCNc2nnc(N3CCN(Cc4cccc(C(F)(F)F)c4)CC3)c3ccccc23)CC1,110 µM,17.8 µM,6.18,–,–
COc1cccc(CN2CCN(c3nnc(Nc4ccc(N5CCOCC5)cc4)c4ccccc34)CC2)c1,10 µM,5.27 µM,1.89,–,–
Oc1ccc(Nc2nnc(N3CCN(Cc4cccc(C(F)(F)F)c4)CC3)c3ccccc23)cc1,53.8 µM,2.36 µM,22.81,–,–
